From PubChem
Most compounds without a hit are left out; they make up all but 3.2% or so of the library.
DAX1 inh-1: DAX1 (NR0B1) inhibitors, primary screen, cell-based, HEK293, Gal4-DAX1, luciferase luminescence. Nuclear receptor subfamily 0 group B member 1 (Homo sapiens), P51843. 0.99% of 340,000 active. inhibition, % at 6.75 µM. HEK293 Gal4-DAX1 luciferase reporter;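 active = inhibition above the mean over all tested compounds plus 3 SD, cut at about 4.2% in these data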;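 note: 0% = DAX1-transfected cells with DMSO and 100% = empty-vector control cells with DMSO; inhibition shows as a rise in luminescence from relieved DAX1 repression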
Target sequence (P51843 207-470 limits assumed): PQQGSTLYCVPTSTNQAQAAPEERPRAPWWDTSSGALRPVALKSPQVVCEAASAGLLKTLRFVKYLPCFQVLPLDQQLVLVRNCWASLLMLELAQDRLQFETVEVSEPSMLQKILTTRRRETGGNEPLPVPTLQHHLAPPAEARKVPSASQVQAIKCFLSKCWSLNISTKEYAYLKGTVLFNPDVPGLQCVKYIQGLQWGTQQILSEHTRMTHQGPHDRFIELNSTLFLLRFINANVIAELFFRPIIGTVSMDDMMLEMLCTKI
SMARCA2 activ: SMARCA2 (BRM) function activators, primary screen, cell-based, luminescence, high throughput | AID 652017, 2013 | activation, % at 9.1 µM | 1% of 370,000 active | MG213 cells, MMTV-luciferase reporter, dexamethasone, overnight; in the data active = activation above about 7.8%;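 note: 0% = vehicle wells and 100% = reference activator wells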
DAX1 inh-2: DAX1 (NR0B1) inhibitors on StAR promoter, primary screen, cell-based, luminescence, SF-1 (NR5A1), full-length DAX-1. 1.1% of 370,000 active. inhibition, % at 6.8 µM. HEK293T StAR-luciferase reporter, SF-1/DAX-1 repression relief;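 active = inhibition above the mean over all tested compounds plus 3 SD, cut at about 3.6% in these data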;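 note: 0% = DAX-1 cells with DMSO and 100% = cells lacking DAX-1 with DMSO; higher inhibition means more luminescence from relief of DAX-1 repression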
NR2E3 ag-1: NR2E3 agonists in two-hybrid cells, primary screen, cell-based, luminescence, CHO-S, Gal4-NCOR/VP16-NR2E3; 0.35% of 360,000 active; luciferase; Photoreceptor-specific nuclear receptor (Homo sapiens), Q9Y5X4; AID 602229, 2012; inhibition of corepressor binding, % at 3.98 µM;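 active = inhibition above the mean of all tested compounds plus 3 SD, cut at about 70% in these data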;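 note: 0% = DMSO with NR2E3 transfected cells and 100% = cells lacking NR2E3 construct; higher means lower luciferase signal from less NR2E3 corepressor binding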
NR2E3 ag-2: inhibitors of NR2E3-RetCOR corepressor binding, primary screen, NR2E3 agonist project, biochemical, TR-FRET, GST-NR2E3, biotin-RetCOR; Photoreceptor-specific nuclear receptor (Homo sapiens), Q9Y5X4; 1536-well; inhibition of corepressor binding, % at 4.78 µM; 0.12% of 320,000 active; AID 2300, 2010;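 active = percent inhibition above the cutoff of mean plus 3 SD of all tested compounds, set per screening campaign, cut at about 20% in these data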;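 note: 0% = DMSO wells and 100% = biotin wells as full block of FRET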
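System: GST-NR2E3 and biotin-RetCOR proteins; probe or stimulus: 7 nM biotin-RetCOR; doses: compound at 4.8 µM, single dose; schedule: Compound–protein incubation for 5 h at 4 °C; detection: time-resolved FRET; read-out: percent inhibition; controls: biotin wells as high control, 0.6% DMSO wells as low control; format: 1536-well plates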
GASC-1 inh: inhibitors of GASC-1 histone demethylase, primary screen, biochemical, fluorescence, DELFIA europium | Lysine-specific demethylase 4C (Homo sapiens), Q9H3R0 | GST-JMJD2C(1-420) H3K9me3 demethylation | inhibition, % at 2.35 µM | 0.069% of 330,000 active | AID 2099, 2009;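 active = more than half of a compound's replicate wells show inhibition beyond 50%, single wells judged on their own value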;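 note: signal counts dimethyl H3K9 product captured on neutravidin plate; 0% = median of DMSO wells and 100% = 0.3 times that DMSO median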
NR2E3 ag conf: NR2E3 agonist confirmation in cells, cell-based, luminescence, CHO-S two-hybrid | 51% of 2,300 active | inhibition, % at 3.98 µM | CHO-S mammalian two-hybrid NR2E3-NCOR, luciferase luminescence | shares compounds with NR2E3 ag-1;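 active = average inhibition above a cutoff equal to the mean inhibition of all tested compounds plus one SD, cut at about 70% in these data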;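 note: 0% = DMSO in NR2E3 cells and 100% = DMSO in cells lacking NR2E3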
VP16 counter: GAL4-VP16 reporter modulators, confirmation, counter-screen for NR2E3 agonist project, cell-based, luminescence, CHO-S, high throughput; shares compounds with NR2E3 ag-1; CHO-S GAL4-VP16 luciferase reporter; inhibition, % at 3.98 µM; 29% of 2,300 active; AID 624379, 2012;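 active = mean inhibition above a cutoff equal to the average over all tested compounds plus one standard deviation, cut at about 70% in these data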;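 note: luciferase from a UAS reporter driven by GAL4-VP16 transactivation; 0% = DMSO with VP16-transfected cells and 100% = DMSO with cells lacking VP16; higher means less reporter light so more repression of VP16 activity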
* hit, by the source's call; · = no result given.

SMILES	DAX1 inh-1	SMARCA2 activ	DAX1 inh-2	NR2E3 ag-1	NR2E3 ag-2	GASC-1 inh	NR2E3 ag conf	VP16 counter
O=C(COc1ccccc1O)NNc1ccccc1	-1	3	1	61	0	-3	47	11
C[C@H]1CCCN1c1ccc2c(c1)O[C@@H]1CCN(C1)S2(=O)=O	·	-2	-1	·	·	·	·	·
Fc1cccc(CNc2ncnc3cc(Cl)ccc23)c1F	-1	-4	-1	83*	0	8	64	53
Cc1ccc(NC(=S)N2CCN(c3ccccc3F)CC2)c(C)c1	-2	-1	0	-1	-2	3	·	·
COC(=O)c1cn(NC(=O)c2cc([N+](=O)[O-])ccc2F)c(=O)c2ccccc12	-4	-6	-4	91*	-1	1	82*	66
COc1ccc(S[C@]2(C(=O)N3CCOCC3)CC(=O)N(S(=O)(=O)c3ccc(F)cc3)[C@@H]2c2ccc(OC)cc2)cc1	·	-1	-2	·	·	·	·	·
Cc1ccccc1CN1CCCCC(NC(=O)c2ccc(Br)cc2)C1=O (stereo not given)	·	-4	-4	·	·	·	·	·
CCCCNC(=O)C12CCC(C)(C(=O)C1Br)C2(C)C (stereo not given)	-2	0	0	14	1	2	·	·
O=C(Cc1ccc(Cl)cc1Cl)Nc1ccncc1Cl	-2	-4	-10	98*	1	4	87*	78*
Clc1ccc([C@H]2OC[C@@]3(CNCc4ccccn4)CS[C@H](c4ccc(Cl)cc4)N23)cc1	·	-1	1	·	·	·	·	·
CCCC[C@H]1C2CC(OC(=O)Nc3ccc(C(F)(F)F)cc3)C(C2)[C@H]2CCCCN21 (stereo not given in full)	·	-4	0	·	·	·	·	·
N#CCC[C@@H]1CC[C@]2(CCCN(Cc3ccc(Cl)cc3)C2)O1	·	-3	0	·	·	·	·	·
COc1ccc(CNC(=O)c2sccc2-c2ccccc2)cc1OC	-1	1	-3	58	0	11	28	30
O=C(Nc1cccc(S(=O)(=O)N2CCCCC2)c1)c1ccccc1NS(=O)(=O)c1ccc(F)cc1	-3	-7	-2	86*	-1	4	98*	71*
COc1cccc(CCNC(=O)CCc2nc(-c3ccccc3F)no2)c1	·	0	0	·	·	·	·	·
Oc1c(I)cc(Cl)c2cccnc12	0	-1	0	4	-3	13	·	·
O=C(C1CC1)N1CCC(c2nc(-c3ccc(S(=O)(=O)NCC4CCCO4)cc3)no2)CC1 (stereo not given)	-3	-3	-3	50	1	70	21	41
